18 compounds from ChEMBL document CHEMBL1123105, “New bidentates as full inhibitors of enkephalin-degrading enzymes: synthesis and analgesic properties” (J Med Chem, 1985) can be followed below.

Structures are written as SMILES. Bounds are passed on as bounds.

What is called IC50 is the midpoint of a concentration-inhibition curve. Higher therefore signals a need for much substance.

The first assay concerns the target T1, Neprilysin (Rattus norvegicus, UniProt P07861).
T1 sequence (P07861 whole entry): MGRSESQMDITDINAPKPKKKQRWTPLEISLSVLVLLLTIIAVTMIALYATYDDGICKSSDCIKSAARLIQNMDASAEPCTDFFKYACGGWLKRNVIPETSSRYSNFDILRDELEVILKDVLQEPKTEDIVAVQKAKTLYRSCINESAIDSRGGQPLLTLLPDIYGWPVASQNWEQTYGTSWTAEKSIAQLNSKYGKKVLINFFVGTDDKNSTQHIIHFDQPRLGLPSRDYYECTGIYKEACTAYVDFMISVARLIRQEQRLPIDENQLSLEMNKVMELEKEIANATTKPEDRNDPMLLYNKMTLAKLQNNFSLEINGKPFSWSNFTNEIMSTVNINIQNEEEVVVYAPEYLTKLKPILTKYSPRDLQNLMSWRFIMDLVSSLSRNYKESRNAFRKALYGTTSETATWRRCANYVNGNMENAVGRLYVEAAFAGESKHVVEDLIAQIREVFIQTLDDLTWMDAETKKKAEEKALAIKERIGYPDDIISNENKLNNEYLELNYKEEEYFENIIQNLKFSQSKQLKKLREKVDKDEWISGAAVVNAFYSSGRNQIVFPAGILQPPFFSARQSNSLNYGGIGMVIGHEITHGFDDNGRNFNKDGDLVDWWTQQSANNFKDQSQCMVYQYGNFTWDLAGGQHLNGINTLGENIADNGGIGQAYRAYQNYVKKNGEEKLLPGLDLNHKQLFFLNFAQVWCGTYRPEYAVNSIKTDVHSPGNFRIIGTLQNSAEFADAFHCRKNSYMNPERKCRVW
Nature of the assay: 50% inhibitory activity against enkephalinase purified from rabbit kidney with [3H]D-Ala2-Leu-enkephalin (20 nM) as substrate.
Consider `C[C@H](NC(=O)[C@H](CC(=O)NO)Cc1ccccc1)C(=O)O`, for which inhibition was half-maximal at 1.8 nM (IC50).

Turning to `C[C@H](NC(=O)[C@@H](CC(=O)NO)Cc1ccccc1)C(=O)O` (racemic) [KELATORPHAN], the IC50 is 1.7 nM.

Molecular target in a further assay: not listed separately
Briefly: Inhibitory activity against rat brain Dipeptidyl aminopeptidase using 10 nM of [3H]Leu-enkephalin as substrate. In short, it runs like this: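 Membrane-bound dipeptidylaminopeptidase purified from rat brain and aminopeptidase M purified from rabbit kidney were each preincubated 15 min at 25 °C with or without increasing inhibitor concentrations in 50 mM Tris-HCl, pH 7.4. […] The reaction was stopped with HCl after 30 min, and tritiated metabolites were separated on polystyrene beads. IC50 came from log probit analysis of five inhibitor concentrations; mean ± SEM.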
Turning to `CC(NC(=O)C(CC(=O)NO)Cc1ccccc1)C(=O)O` (stereo unspecified), inhibition was half-maximal at 2.1 nM (IC50).

`O=CN(O)C(Cc1ccccc1)C(=O)NCC(=O)O` (stereo unspecified) had an IC50 of 232000 nM. `O=CN(O)CC(Cc1ccccc1)C(=O)NCC(=O)O` (stereo unspecified): the midpoint of inhibition, the IC50, lay at 305 nM. `O=C(O)CNC(=O)C(CC(=O)NO)Cc1ccccc1` (stereo unspecified) came in with an IC50 of 21 nM. For `O=C(O)CNC(=O)C(Cc1ccccc1)C(=O)NO` (stereo unspecified), 3500 nM corresponded to half-maximal inhibition (IC50).

In another assay the target is T1, Neprilysin. Nature of the assay: In vitro inhibition of enkephalinase purified from […]. The essentials:
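Enkephalinase purified from kidney (0.9 ± 0.2 pmol/100 µL final) was preincubated 15 min at 25 °C with or without increasing inhibitor concentrations in 50 mM Tris-HCl, pH 7.4. Tritiated metabolites were separated on polystyrene beads. IC50 came from log probit analysis of five inhibitor concentrations; mean ± SEM of five independent experiments.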
In turn, `CC(NC(=O)C(CC(=O)NO)Cc1ccccc1)C(=O)O` (stereo unspecified) came in with an IC50 of 2 nM. On the same count and under the same terms, to `O=CN(O)C(Cc1ccccc1)C(=O)NCC(=O)O` (stereo unspecified) belongs 1500 nM; to `CC(C)CCNC(=O)CNC(=O)C(Cc1ccccc1)CN(O)C=O` (stereo unspecified), 800 nM; to `O=C(CNC(=O)C(Cc1ccccc1)C(=O)NO)NCc1ccccc1` (stereo unspecified), 750 nM.

As for `O=CN(O)CC(Cc1ccccc1)C(=O)NCC(=O)O` (stereo unspecified), the midpoint of inhibition, the IC50, lay at 10 nM. Still for that read-out and setting: to `O=C(O)CNC(=O)C(CC(=O)O)Cc1ccccc1` (stereo unspecified) belongs 800 nM; to `CC(C)CCNC(=O)CNC(=O)C(CC(=O)NO)Cc1ccccc1` (stereo unspecified), 600 nM; to `O=CN(O)CC(Cc1ccccc1)C(=O)NCC(=O)NCc1ccccc1` (stereo unspecified), 1200 nM.

Turning to `COC(=O)CNC(=O)C(Cc1ccccc1)CN(O)C=O` (stereo unspecified), 350 nM corresponded to half-maximal inhibition (IC50).

In the case of `O=C(O)CNC(=O)C(CNO)Cc1ccccc1` (stereo unspecified), the IC50 was greater than 1 nM. For the compound `CC(C)CCNC(=O)CNC(=O)C(Cc1ccccc1)C(=O)NO` (stereo unspecified), half-maximal inhibition (IC50) required 850 nM.

`O=C(O)CNC(=O)C(Cc1ccccc1)C(=O)O` (stereo unspecified): the 50% inhibitory concentration (IC50) came out at 700 nM. Turning to `CC(C)CCNC(=O)CNC(=O)C(Cc1ccccc1)N(O)C=O` (stereo unspecified), the 50% inhibitory concentration (IC50) is 30 nM.

Take `COC(=O)CNC(=O)C(Cc1ccccc1)C(=O)NO` (stereo unspecified): the IC50 was 1 nM.
